Consider 35 compounds from ChEMBL document CHEMBL4371073, “Improvement of Aqueous Solubility of Lapatinib-Derived Analogues: Identification of a Quinolinimine Lead for Human African Trypanosomiasis Drug Development” (J Med Chem, 2019).

The nature of the first data set: Intrinsic clearance in human liver microsomes by LC-MS/MS analysis. The note with it: liver microsomes, read-out: CLH. It is filed as ADME, Microsome. The method, boiled down: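 Human liver microsomes were incubated with compound and samples analyzed by LC/MS/MS. Clint is expressed as μL/min/mg.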
Take `CN(CCNc1ncc(-c2ccc3c(Nc4cnccn4)ccnc3c2)cn1)C(=O)OC(C)(C)C`: the microsomal CLint is > 300 µL/min/mg. Still for that read-out and setting: the same measure for `CN1CCN(c2ncc(-c3ccc4c(Nc5cnccn5)ccnc4c3)cn2)CC1`: 180 µL/min/mg.

Still in this data set, the particulars now being: microsomes.
As to `CN1CC2(CCN(c3ncc(-c4ccc5c(Nc6cnccn6)ccnc5c4)cn3)C2)C1`, the Microsomal intrinsic clearance worked out at 43 µL/min/mg. The same measure, in the same setting: for `Cc1cnc(Nc2ccnc3cc(-c4cnc(N5CCCN(C)CC5)nc4)ccc23)cn1` the value was 100 µL/min/mg; for `COC(=O)[C@@H]1CCCN1c1ncc(-c2ccc3c(Nc4cnccn4)ccnc3c2)cn1`, 220 µL/min/mg; for `CCN1CCN(c2ncc(-c3ccc4c(Nc5cnccn5)ccnc4c3)cn2)CC1`, > 300 µL/min/mg.

Compound `CCCN1CCCN(c2ncc(-c3ccc4c(Nc5cnccn5)ccnc4c3)cn2)CC1` displayed a Microsomal intrinsic clearance of 300 µL/min/mg. Same read-out and setting: the same measure for `Cc1nccnc1Nc1ccnc2cc(-c3cnc(N4CCCN(C)CC4)nc3)ccc12`: 79 µL/min/mg.

With `CN1CCN(c2ncc(-c3ccc4c(Nc5cnccn5)ccnc4c3)cn2)CC1.CS(=O)(=O)O`, the Microsomal intrinsic clearance stood at 170 µL/min/mg. Still for that read-out and setting: for `CN1CCN(c2ncc(-c3ccc4c(NC5CCOCC5)ccnc4c3)cn2)CC1` the value was 94 µL/min/mg; for `c1cnc(Nc2ccnc3cc(-c4cnc(N5CCCCCC5)nc4)ccc23)cn1`, > 300 µL/min/mg. Still for that read-out and setting: for `COc1ccc(NC(=O)c2ccc(-c3cnc(N4CCCN(C)CC4)nc3)cc2O)cc1Cl` the value was 24 µL/min/mg. The same measure, in the same setting: for `CCCn1cc/c(=N\c2cnccn2)c2ccc(-c3cnc(N4CCCN(C)CC4)nc3)cc21` the value was 51 µL/min/mg; for `CC(C)(C)OC(=O)NCCNc1ncc(-c2ccc3c(Nc4cnccn4)ccnc3c2)cn1`, > 300 µL/min/mg. The compound `CCN1CCCN(c2ncc(-c3ccc4c(Nc5cnccn5)ccnc4c3)cn2)CC1` displayed a Microsomal intrinsic clearance of 200 µL/min/mg. Same read-out and setting: for `CN1CCN(c2ncc(-c3ccc4c(N[C@@H]5CCCC[C@H]5O)ccnc4c3)cn2)CC1` the value was 160 µL/min/mg. Same read-out and setting: the same measure for `CN1CCN(c2ncc(-c3ccc4c(Nc5cnccn5)ccnc4c3)cn2)CC1.Cl`: 160 µL/min/mg; for `c1cnc(Nc2ccnc3cc(-c4cnc(N5CCNCC5)nc4)ccc23)cn1`: 30 µL/min/mg. The same measure, in the same setting: the same measure for `CCn1cc/c(=N\c2cnccn2)c2ccc(-c3cnc(N4CCCN(C)CC4)nc3)cc21`: 38 µL/min/mg; for `CN1CCN(c2ccc(-c3ccc4c(Nc5cnccn5)ccnc4c3)cc2)CC1`: 61 µL/min/mg. Regarding `CN1CCN(c2ncc(-c3ccc4c(NC5CCCCC5)ccnc4c3)cn2)CC1`, the Microsomal intrinsic clearance is 300 µL/min/mg.

In turn, `CN(C)CCN(C)c1ncc(-c2ccc3c(Nc4cnccn4)ccnc3c2)cn1` gave a Microsomal intrinsic clearance of 45 µL/min/mg.

The compound `CN1C[C@H]2C[C@@H]1CN2c1ncc(-c2ccc3c(Nc4cnccn4)ccnc3c2)cn1` had a Microsomal intrinsic clearance of 41 µL/min/mg.

Turning to `CN1CCCN(c2ncc(-c3ccc4c(N(C)c5cnccn5)ccnc4c3)cn2)CC1`, the Microsomal intrinsic clearance was 170 µL/min/mg.

In the case of `CN1CCN(c2ncc(Nc3ccc4c(Nc5cnccn5)ccnc4c3)cn2)CC1`, the Microsomal intrinsic clearance stood at 46 µL/min/mg.

`CN1CCN(c2ncc(-c3ccc4c(NCC5CCOCC5)ccnc4c3)cn2)CC1`: the Microsomal intrinsic clearance turned out to be 170 µL/min/mg. As for `CN1CCC2(CCN(c3ncc(-c4ccc5c(Nc6cnccn6)ccnc5c4)cn3)C2)C1` (stereo not drawn), the Microsomal intrinsic clearance was 77 µL/min/mg. The same measure, in the same setting: the same measure for `CN1CCCN(c2ncc(-c3ccc4c(Nc5cnccn5)ccnc4c3)cn2)CC1`: 77 µL/min/mg; for `Cc1cncc(Nc2ccnc3cc(-c4cnc(N5CCCN(C)CC5)nc4)ccc23)n1`: 72 µL/min/mg. `O=C(O)CN1CCN(c2ncc(-c3ccc4c(Nc5cnccn5)ccnc4c3)cn2)CC1` had a Microsomal intrinsic clearance of 53 µL/min/mg. The same measure, in the same setting: the same measure for `O=C(O)[C@@H]1CCCN1c1ncc(-c2ccc3c(Nc4cnccn4)ccnc3c2)cn1`: < 3 µL/min/mg; for `CN1CCN(c2ncc(-c3ccc4c(Nc5cnccn5)ccnc4c3)cn2)CC1.O=C(O)CC(O)(CC(=O)O)C(=O)O`: 190 µL/min/mg; for `NCCNc1ncc(-c2ccc3c(Nc4cnccn4)ccnc3c2)cn1`: 86 µL/min/mg. With `CN1C[C@@H]2C[C@H]1CN2c1ncc(-c2ccc3c(Nc4cnccn4)ccnc3c2)cn1`, the Microsomal intrinsic clearance came out at 37 µL/min/mg.

The nature of another data set: Chemical stability in 0.01 N NaOH solution at 2 mg up to 16 hrs by LC-MS analysis.
Settings: not given
The class given is physicochemical.
As for `CN1CCCN(c2ncc(-c3ccc4/c(=N/c5cnccn5)ccn(C)c4c3)cn2)CC1`, the Stability entry is reported as “Stable”.

A short description of a further data set: Chemical stability in 0.01 N HCl solution at 2 mg up to 16 hrs by LC-MS analysis.
Settings: not given
It is filed as physicochemical.
As for `CN1CCCN(c2ncc(-c3ccc4/c(=N/c5cnccn5)ccn(C)c4c3)cn2)CC1`, the Stability result is recorded as “Stable”.

The nature of a further data set: Stability in presence of GSH at 2.3 mg up to 24 hrs by LC-MS analysis.
Settings: not given
It is filed as physicochemical.
As to `CN1CCCN(c2ncc(-c3ccc4/c(=N/c5cnccn5)ccn(C)c4c3)cn2)CC1`, the Stability result is “Stable”.

Another data set is described as follows: Stability in presence of sodium cyanide at 2.3 mg up to 24 hrs by LC-MS analysis. It is filed as physicochemical.
Settings: not given
On to `CN1CCCN(c2ncc(-c3ccc4/c(=N/c5cnccn5)ccn(C)c4c3)cn2)CC1`, for which the Stability entry is given as “Stable”.
